The source made the active and inactive calls. No cut-off for these calls is given here.
What was measured:
[1] = Inhibition of telomerase by TRAP assay; set-up: species or system Homo sapiens
Outline: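 Cell-free modified TRAP using A2780 ovarian carcinoma extract, 0.04 μg protein. TS primer extended in TRAP buffer pH 8.3 with 68 mM KCl, 1.5 mM MgCl2, 50 μM dNTPs and [32P]dCTP, agent up to 50 μM final, 20 min at 25 °C. Then 31 PCR cycles; products read by denaturing gel phosphorimaging or filter scintillation counting.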

[2] = species: Homo sapiens; assay: Induction of G-quadruplex in G-rich human telomere 21 DNA assessed as circular dichroism spectral change at 50 uM
Outline: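 Telo21 at 5 μM strand in 10 mM Tris-HCl pH 7.4, no metal ions, compound at 50 μM. Annealed at 90 °C, cooled slowly, held at 4 °C for several hours. CD recorded 320–200 nm, 16 scans at 100 nm/min, 1 nm bandwidth, buffer baseline subtracted.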

[3] = Dissociation constant, pKa of the compound; assay type: physicochemical
Outline: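 UV titration across pH. Molar extinction coefficient read at the two wavelengths where ε changes most between acidic and basic solution, then plotted against pH. pKa taken as the pH midway between the horizontal sections of the curve.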

[4] = species: Homo sapiens; assay: Induction of G-quadruplex in G-rich human telomere 21 DNA by EMSA
Outline: (§1)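 Native-gel shift of 20 μM telo21 in 10 mM Tris-HCl pH 7.4, with or without 100 mM KCl, heated 95 °C for 10 min then cooled. Compound titrated in at increasing concentrations and incubated 4–8 h at room temperature. Run on native 15% PAGE in TBE for 2 h, silver-stained; G-quadruplex and single-strand bands scored.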

[5] = species: Homo sapiens; assay: Destruction of parallel G-quadruplexes in mixed G-quadruplex human telomere 21 DNA in presence of 0.1 M potassium
[6] = species: Homo sapiens; assay: Induction of G-quadruplex in G-rich human telomere 21 DNA in presence of 100 mM K+ ions by EMSA; outline: as §1

| SMILES | IC50 [1] | Activity [2] | pKa [3] | Activity [4] | Activity [5] | Activity [6] |
| --- | --- | --- | --- | --- | --- | --- |
| OCCNc1c2ccccc2nc2c1oc1ccccc12 | 12.3 µM | Active | 8.2 | – | – | – |
| CN(C)CCCNc1c2ccccc2nc2c1[nH]c1ccccc12 | 0.44 µM | Active | 8.4 | – | – | – |
| c1ccc2nc3c(cc2c1)[nH]c1ccccc13 [QUINDOLINE] | > 138 µM | – | 4.2 | – | – | – |
| c1ccc2c(NCCN3CCOCC3)c3oc4ccccc4c3nc2c1 | 4.38 µM | Active | 8.2 | – | – | – |
| CN(C)CCCNc1c2ccccc2nc2c1oc1ccccc12 | 3.29 µM | Active | 8.3 | – | – | – |
| CN(C)CCNc1c2ccccc2nc2c1oc1ccccc12 | 7.11 µM | Active | 8.2 | – | – | – |
| OCCCNc1c2ccccc2nc2c1oc1ccccc12 | 8.12 µM | Active | 8.2 | – | – | – |

Further lines, results first:

| IC50 [1] | Activity [2] | pKa [3] | Activity [4] | Activity [5] | Activity [6] | SMILES |
| --- | --- | --- | --- | --- | --- | --- |
| 2.35 µM | Active | 8.3 | – | – | – | OCCNc1c2ccccc2nc2c1[nH]c1ccccc12 |
| 0.55 µM | Active | 8.4 | Active | Active | Active | c1ccc2c(NCCN3CCOCC3)c3[nH]c4ccccc4c3nc2c1 |
| 1.12 µM | Active | 8.3 | – | – | – | CN(C)CCNc1c2ccccc2nc2c1[nH]c1ccccc12 |
| 1.55 µM | Active | 8.3 | – | – | – | OCCCNc1c2ccccc2nc2c1[nH]c1ccccc12 |

Source: ChEMBL document CHEMBL1139482, “Synthesis and evaluation of quindoline derivatives as G-quadruplex inducing and stabilizing ligands and potential inhibitors of telomerase” (J Med Chem, 2005)
